# Assays:
# [1] = Inhibitory activity against colchicine resistant parent primary liver carcinoma (PLC) cell line PLC/PRF/5; assay type: functional, Homo sapiens
# Summary of the method: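 PLC/PRF/5 cells were precultured 24 h at 37 °C in 5% CO₂ in 96-well plates, then given colchicine at 0.5 μg/mL. Test compounds were added in dilutions of 10⁻²–10⁻⁶ μg/mL and incubated 72 h at 37 °C in 5% CO₂. Survival was read by MTT. IC50 is the μg/mL giving 50% growth inhibition of the colchicine-resistant cells.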
# [2] = Inhibitory activity against the primary liver carcinoma (PLC) cell line PLC/PRF/5; assay type: functional, Homo sapiens
SMILES,IC50 [1],IC50 [2]
CC(=O)O[C@@H]1C[C@]2(C)[C@@H](c3ccc(=O)oc3)CC[C@]2(O)[C@@H]2CC[C@@H]3CC(=O)CC[C@]3(C)[C@H]21,5.6 µg/mL,0.79 µg/mL
C[C@]12CC[C@H](O)C[C@H]1CC[C@@H]1[C@@H]2CC[C@]2(C)[C@@H](c3ccc(=O)oc3)C[C@@H]3O[C@]312,26 µg/mL,20 µg/mL
C[C@]12CC[C@H](O)C[C@H]1CC[C@@H]1[C@@H]2CC[C@]2(C)[C@@H](c3ccc(=O)oc3)C[C@H](O)[C@]12O,30 µg/mL,35 µg/mL
C[C@]12C=CC(=O)C[C@H]1CCC1C2CC[C@]2(C)[C@@H](c3ccc(=O)oc3)C[C@H]3O[C@]132 (stereo partly drawn),7.8 µg/mL,2.6 µg/mL
CC(=O)O[C@H]1CC[C@@]2(C)[C@H](CC[C@@H]3[C@@H]2CC[C@]2(C)[C@@H](c4ccc(=O)oc4)[C@H](O)[C@H]4O[C@]342)C1,7.5 µg/mL,6.7 µg/mL
COC(=O)C/C=C/C1=CO[C@]23CCC1[C@@]2(C)C[C@@H](OC(C)=O)[C@H]1[C@H]3CC[C@@H]2C[C@@H](OC(C)=O)CC[C@@]21C,20 µg/mL,9.7 µg/mL
CC(=O)O[C@H]1[C@H]2O[C@]23[C@@H]2CC[C@]4(O)C[C@@H](O)CC[C@]4(C)[C@H]2CC[C@]3(C)[C@H]1c1ccc(=O)oc1 [CINOBUFOTALIN],0.008 µg/mL,0.001 µg/mL
C[C@]12CC[C@H](O)C[C@H]1CC[C@H]1[C@H]3C(=O)C[C@H](c4ccc(=O)oc4)[C@@]3(C)CC[C@@H]12,12 µg/mL,0.82 µg/mL
CC(=O)O[C@H]1CC[C@@]2(C)[C@H](CC[C@@H]3[C@@H]2CC[C@]2(C)[C@@H](c4ccc(=O)oc4)[C@@H](OC(=O)CCC(=O)O)[C@H]4O[C@]342)C1,> 50 µg/mL,50 µg/mL
CC(=O)O[C@H]1CC[C@@]2(C)[C@H](CC[C@@H]3[C@@H]2CC[C@]2(C)[C@@H](c4ccc(=O)oc4)CC(=O)[C@@H]32)C1,1.8 µg/mL,0.55 µg/mL
C[C@]12CC[C@H](O)C[C@H]1CC[C@@H]1[C@@H]2CC[C@]2(C)C3CC[C@]12OC=C3/C=C/CC(=O)O,> 50 µg/mL,10 µg/mL
C[C@]12CC[C@H](O)C[C@H]1CC[C@@H]1[C@@H]2[C@H](O)C[C@]2(C)[C@@H](c3ccc(=O)oc3)CC[C@]12O [GAMABUFOTALIN],0.0008 µg/mL,0.00023 µg/mL
C[C@]12CC[C@H](O)C[C@@]1(O)CC[C@@H]1[C@@H]2CC[C@]2(C)[C@@H](C3=CC(=O)OC3)CC[C@]12O [PERIPLOGENIN],0.75 µg/mL,0.061 µg/mL
C[C@]12C=CC(=O)C=C1CCC1C2CC[C@]2(C)[C@@H](c3ccc(=O)oc3)C[C@H]3O[C@]132 (stereo partly drawn),10 µg/mL,6.7 µg/mL
CC(=O)O[C@H]1CC[C@]2(C)C3CC[C@]4(C)[C@@H](c5ccc(=O)oc5)[C@@H](OC(C)=O)C[C@@]4(O)C3CC[C@@H]2C1 (stereo partly drawn),21 µg/mL,7.5 µg/mL
COC(=O)CCCCCCC(=O)O[C@H]1CC[C@@]2(C)[C@H](CC[C@@H]3[C@@H]2CC[C@]2(C)[C@@H](C4=CC(=O)OC4)CC[C@]32O)C1,0.98 µg/mL,0.53 µg/mL
CC(=O)O[C@H]1CC[C@@]2(C)[C@H](CC[C@@H]3[C@@H]2CC[C@]2(C)[C@@H](c4ccc(=O)oc4)CC[C@]32O)C1,0.009 µg/mL,0.0002 µg/mL
CCOC(=O)C/C=C/C1=CO[C@]23CCC1[C@@]2(C)CC[C@H]1[C@H]3CC[C@@H]2C[C@@H](O)CC[C@@]21C,9.5 µg/mL,7.5 µg/mL
CCOC(=O)C/C=C/C1=CO[C@]23CCC1[C@@]2(C)CC[C@H]1[C@H]3CC[C@@H]2C[C@@H](OC(C)=O)CC[C@@]21C,41 µg/mL,6.4 µg/mL
C[C@]12CC[C@H](O)C[C@@]1(O)CC[C@@H]1[C@@H]2CC[C@]2(C)[C@@H](c3ccc(=O)oc3)[C@@H](O)[C@H]3O[C@]132 [DESACETYLCINOBUFOTALIN],0.64 µg/mL,0.67 µg/mL
C[C@]12CCC(=O)C[C@H]1CC[C@@H]1[C@@H]2CC[C@]2(C)[C@@H](c3ccc(=O)oc3)C[C@H]3O[C@]132,9.7 µg/mL,5.8 µg/mL
CC(=O)O[C@H]1CC[C@@]2(C)[C@H](CC[C@@H]3[C@@H]2CC[C@]2(C)[C@@H](C4=CC(=O)OC4)CC[C@]32O)C1,0.5 µg/mL,0.55 µg/mL

SMILES,IC50 [1],IC50 [2]
C[C@]12CCC(=O)C[C@H]1CC[C@@H]1[C@@H]2CC[C@]2(C)[C@@H](c3ccc(=O)oc3)CC(=O)[C@@H]12,10 µg/mL,7 µg/mL
CC(=O)O[C@H]1C[C@]2(O)[C@@H]3CC[C@@H]4C[C@@H](O)CC[C@]4(C)[C@H]3CC[C@]2(C)[C@H]1c1ccc(=O)oc1 [BUFOTALIN],0.0026 µg/mL,0.00034 µg/mL
CCOC(=O)C/C=C(\C=O)C1[C@@H](O)C(=O)[C@H]2[C@@H]3CC[C@@H]4C[C@@H](OC(C)=O)CC[C@]4(C)[C@H]3CC[C@]12C (stereo partly drawn),33 µg/mL,22 µg/mL
C[C@]12CCC(=O)C=C1CCC1C2CC[C@]2(C)[C@@H](c3ccc(=O)oc3)CC[C@]12O (stereo partly drawn),0.82 µg/mL,0.00019 µg/mL
C[C@]12CC[C@H](OC(=O)CCC(=O)O)C[C@H]1CC[C@@H]1[C@@H]2CC[C@]2(C)[C@@H](c3ccc(=O)oc3)CC[C@]12O,0.51 µg/mL,0.066 µg/mL
CC(=O)O[C@H]1CC[C@]2(C)C3CC[C@]4(C)[C@@H](c5ccc(=O)oc5)[C@@H](O)[C@@H]5O[C@@]54C3CC[C@@H]2C1 (stereo partly drawn),1 µg/mL,0.88 µg/mL
CC(=O)O[C@@H]1CC[C@]2(C)C3CC[C@]4(C)[C@@H](c5ccc(=O)oc5)C[C@@H]5O[C@@]54C3CC[C@@H]2C1 (stereo partly drawn),43 µg/mL,4.7 µg/mL
C[C@]12CC[C@H](O)C[C@@]1(O)CCC1C2CC[C@]2(C)[C@@H](c3ccc(=O)oc3)C[C@@H]3O[C@@]132 (stereo partly drawn),0.49 µg/mL,0.52 µg/mL
C[C@]12CC[C@H](O)C[C@H]1CC[C@@H]1[C@@H]2CC[C@]2(C)[C@@H](c3ccc(=O)oc3)C[C@H](O)[C@]12Cl,0.82 µg/mL,0.07 µg/mL
CC(=O)CC1OC2C(C1C=O)[C@@]1(C)CC[C@H]3[C@@H](CC[C@@H]4C[C@@H](O)CC[C@@]43C)[C@]13O[C@H]23 (stereo partly drawn),> 50 µg/mL,26 µg/mL
C[C@]12CC[C@@H](O)C[C@H]1CC[C@@H]1[C@@H]2CC[C@]2(C)[C@@H](c3ccc(=O)oc3)C[C@H]3O[C@]132,43 µg/mL,8.3 µg/mL
CC(=O)O[C@H]1CC[C@@]2(C)[C@H](CC[C@@H]3[C@@H]2CC[C@]2(C)[C@@H](c4ccc(=O)oc4)C[C@H]4O[C@]342)C1,0.95 µg/mL,0.32 µg/mL
C[C@]12CC[C@H](O)C[C@H]1CC[C@@H]1[C@@H]2CC[C@]2(C)[C@@H](c3ccc(=O)oc3)C[C@H]3O[C@]132 [BUFOGENIN],0.076 µg/mL,0.077 µg/mL
C[C@]12CC[C@H](O)C[C@H]1CC[C@@H]1[C@@H]2CC[C@]2(C)[C@@H](c3ccc(=O)oc3)[C@@H](O)C[C@]12O [DESACETYLBUFOTALIN],0.008 µg/mL,0.00078 µg/mL
CC(=O)O[C@H]1[C@H]2O[C@]23[C@@H]2CC[C@@H]4C[C@@H](OC(=O)c5cc([N+](=O)[O-])cc([N+](=O)[O-])c5)CC[C@]4(C)[C@H]2CC[C@]3(C)[C@H]1c1ccc(=O)oc1,9.6 µg/mL,0.78 µg/mL
C[C@]12CCC3C(CC[C@@H]4C[C@@H](O)CC[C@]34C)C1=CC[C@@H]2C1=CC(=O)OC1 (stereo partly drawn),0.73 µg/mL,0.36 µg/mL
COC(=O)C/C=C/C1=CO[C@]23CCC1[C@@]2(C)CC[C@H]1[C@H]3CC[C@@H]2C[C@@H](OC(C)=O)CC[C@@]21C,41 µg/mL,6.6 µg/mL
C[C@]12CC[C@H](O)C[C@H]1CC[C@@H]1[C@@H]2CC[C@]2(C)[C@@H](C3=CC(=O)OC3)CC[C@]12O [DIGITOXIGENIN],0.0092 µg/mL,0.00087 µg/mL
CC(=O)O[C@H]1CC[C@]2(C)C3CC[C@@]4(C)C(=C[C@H](OC(C)=O)[C@@H]4c4ccc(=O)oc4)C3CC[C@@H]2C1 (stereo partly drawn),7.3 µg/mL,5 µg/mL
C[C@]12CC[C@H](OC(=O)CCCCCCC(=O)O)C[C@H]1CC[C@@H]1[C@@H]2CC[C@]2(C)[C@@H](C3=CC(=O)OC3)CC[C@]12O,8.6 µg/mL,5.2 µg/mL
C[C@]12CCC(=O)C[C@H]1CCC1C2CC[C@]2(C)[C@@H](c3ccc(=O)oc3)C[C@@H]3O[C@@]132 (stereo partly drawn),43 µg/mL,8.7 µg/mL
CC(=O)O[C@H]1CC[C@@]2(C)[C@H](CC[C@@H]3[C@@H]2CC[C@]2(C)[C@@H](c4ccc(=O)oc4)[C@@H](O)[C@H]4O[C@]342)C1,3.4 µg/mL,0.098 µg/mL
